# Screening results: PubChem BioAssay, several laboratories
# APP 5'UTR act – activates APP 5'UTR luciferase reporter | SH-SY5Y APP 5'UTR luciferase reporter, luminescence; zero percent = DMSO vehicle wells | activation, % at 2 µM | 1% of 190,000 active | AID 1276;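 active means activation above a set limit, based on mean plus 3 SD of controls, cut at about 140% in these data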
# STAT3 act – activators of IL-6 induced STAT3 signaling. 0.91% of 190,000 active. AID 871. U3A cells, IL-6 STAT3-luciferase reporter, luminescence; 100% = signal with IL-6 EC80 alone. activation (% of control), % at 5.6 µM;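 active means activation above the screen-wide mean of compound activation plus 3 SD, cut at about 130% in these data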;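 further: 0% = background luminescence of wells with medium and substrate only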
#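 Test system: Human STAT1-deficient U3A cells with stable STAT3-luciferase reporter | Also added: Interleukin-6, 33 ng/mL | Timing: Compound pre-incubation 1 h before IL-6, then 6 h stimulation at 37 °C | Technique: Luciferase reporter luminescence | Read-out: Percent of IL-6-only median luminescence | Benchmarks: IL-6-only wells as 100% reference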
# STAT1 activator – increases IFN-gamma driven STAT1 reporter signal; NIH 3T3 STAT1-luciferase reporter, luminescence; 100% = IFN-gamma alone, no compound; activation (% of control), % at 5.5 µM; 2.6% of 200,000 active; AID 932;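 active means activation above the screen-wide mean activation plus 3 SD, cut at about 130% in these data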;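 further: raw ratio to IFN-gamma control signal so 100% means no change and 0% no light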
# STAT3 inh – inhibitors of IL-6 induced STAT3 signaling; 0.89% of 190,000 active; U3A cells, IL-6 STAT3-luciferase reporter, luminescence; host cell line lacks STAT1; inhibition, % at 5.5 µM;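 active means inhibition above the mean inhibition across all screened compounds plus 3 SD, cut at about 44% in these data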;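 further: 0% = DMSO only wells and 100% = 100 µM nifuroxazide control wells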
# NF-kB neuron act – compounds increasing NF-kB expression in human neuronal cells; NF-kB reporter expression; active compounds read high; fold change at 12.5 µM; 1.6% of 190,000 active; in the data active means fold change above about 3.3
# STAT1 blocker – reduces IFN-gamma driven STAT1 reporter signal; NIH 3T3 STAT1-luciferase reporter, luminescence; inhibition, % at 5.5 µM; 0.35% of 200,000 active; AID 920;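 active means inhibition above a set limit, the mean inhibition across all tested compounds plus 3 SD, cut at about 34% in these data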;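 further: 0% = IFN-gamma with DMSO and 100% = IFN-gamma with 300 µM nifuroxazide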
# STAT1 act conf – STAT1 activation, confirmation assay | shares compounds with STAT1 activator | NIH 3T3 STAT1-luciferase reporter, IFN-gamma potentiation, luminescence; 100% = IFN-gamma EC80 alone, no compound | activation (% of control), % at 5.7 µM | 97% of 1,200 active | AID 1262;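 active means activation above a set limit carried over from the earlier primary STAT1 screen, cut at about 140% in these data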;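 further: simple ratio to median IFN-gamma plus DMSO wells so 0% means no light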
# NFkB act – NF-kappaB activation in STAT1 activator counter-screen; shares compounds with STAT1 activator; HEK293T NF-kB luciferase reporter, TNF-alpha stimulated, luminescence; 100% = TNF-alpha with vehicle only; activation (% of control), % at 5.7 µM; 43% of 1,200 active;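 active means activation above the mean of solvent-only control wells plus 3 SD, set per campaign, cut at about 130% in these data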;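 further: TNF-alpha given at a submaximal dose yielding about 80% of full reporter signal; values are well signal over median control so 100% means no change and 0% no light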
# STAT3 act 2 – human STAT3 activation in STAT1 activator counter-screen; shares compounds with STAT1 activator; U3A cells STAT3-luciferase reporter, IL-6, luminescence; cells lack STAT1; 100 = IL-6 alone, no compound effect; activation (% of control), % at 5.7 µM; 46% of 1,200 active;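 active means activation above the solvent-only control well mean plus 3 SD, set per plate batch, cut at about 110% in these data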;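 further: 0% = no luminescence and 100% = median IL-6 plus DMSO wells; higher means more STAT3 reporter activation so hits are non-selective activators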
# * = called active by the depositor; . = no result given. In the library only some 4.9% were active in any assay of this set; here they are far more common.
SMILES,APP 5'UTR act,STAT3 act,STAT1 activator,STAT3 inh,NF-kB neuron act,STAT1 blocker,STAT1 act conf,NFkB act,STAT3 act 2
Brc1ccc(-c2nnc(-c3ccco3)o2)cc1,70,91,155*,15,3,-60,181*,130,100
Cc1ccc2nc(N3C(=O)C(O)=C(C(=O)c4cc5ccccc5o4)C3c3cccs3)sc2c1 (stereo unspecified),160*,110,154*,-2,3.7*,-56,162*,124,123*
COc1ccc(/C=C(\C#N)C(=O)NCC2CCCO2)cc1OC (stereo unspecified),-8,99,110,9,1,-12,.,.,.
Cn1c(=O)c2c(ncn2CC(O)CNc2cccc(Cl)c2)n(C)c1=O (stereo unspecified),15,75,81,31,1.5,19,.,.,.
COc1ccc(NC(=O)Nc2ccc(Br)cn2)cc1,94,97,169*,3,2.2,-74,160*,120,91
O=C(Nc1ccncc1)C1COc2ccccc2O1 (stereo unspecified),-6,90,96,16,1,4,.,.,.
CC1=NN(c2ccccc2)C(=O)/C1=C/c1c(O)n(-c2ccc(F)cc2)[nH]c1=O,39,119,153*,-29,1.5,-58,177*,122,132*
COc1cccc(-c2nnc(SCC3CNC(=O)O3)n2-c2ccc(Cl)cc2)c1 (stereo unspecified),-10,102,99,-7,0.81,1,.,.,.
CSc1nc2n(n1)C(C)C1=C(CCCC1=O)N2 (stereo unspecified),3,103,106,4,1.1,-9,.,.,.
O=c1c2ccccc2nnn1CSc1ccccc1,158*,78,165*,25,4.3*,-72,192*,109,100
CC(=O)Nc1ccc2nc(NC(=O)COc3ccccc3)sc2c1,30,97,115,11,1,-19,.,.,.
CCc1ccc(C2=NN(C(C)=O)C(c3ccco3)C2)cc1 (stereo unspecified),144*,107,160*,-4,4.7*,-69,178*,133,123*
CCOC(=O)c1ccc(COc2ccc(C(C)C)cc2)o1,134,107,111,-2,2.1,-14,.,.,.
Cc1c(NC(=O)CSc2ccccc2Cl)c(=O)n(-c2ccccc2)n1C,20,97,100,9,1.1,0,.,.,.
CCc1nnc(NC(=O)c2sc3nc4c(cc3c2N)CCCCC4)s1,70,106,155*,-6,3.4*,-61,187*,135*,117*
CCOC(=O)c1c(NC(=O)CSc2nnc3ccccn23)sc2c1CCC2,0,92,101,8,1.2,0,.,.,.
C#CCN1C(=O)S/C(=C/c2cc(C)n(CC)c2C)C1=O,118,100,199*,0,1.9,-109,239*,134*,102
O=C1/C(=C/Nc2cccc([N+](=O)[O-])c2)CCc2ccccc21,140*,100,169*,0,4.5*,-77,212*,134*,108
Cc1cc(OCC(=O)Nc2ccc(S(=O)(=O)NC3=NCCCCC3)cc2)c(C(C)C)cc1Cl,7,104,106,-6,0.69,-7,.,.,.
O=C(NCCCCNC(=O)C(F)(F)F)C(F)(F)F,1,98,110,9,1.6,-14,.,.,.
O=c1cnnc(Nc2ccc(F)cc2)[nH]1,4,99,103,12,1.3,-5,.,.,.
CCCCOc1ccc(-c2csc(N)n2)cc1[N+](=O)[O-],142*,106,156*,-10,5.4*,-63,192*,141*,110
